Source: PubChem
Sampled rows, rich in hits. Any-hit rate of the full collection: about 1.3%.
HNF4A DNA FP = change in binding of human HNF4 alpha to DNA | 360,000 compounds, 0.3% hits | activity change, % at 10 µM | AID 1224865 | HNF4a-FITC DNA binding, fluorescence polarization, 1 h; in the data active = activity change above about 30%, passing the limit was not always enough
Rpn11 inh = inhibitors of human proteasome Rpn11; human 26S proteasome, Ub4-pepOG fluorescence polarization; 20S core pre-blocked with epoxomicin; inhibition, % at 20 µM; 360,000 compounds, 0.59% hits; AID 588493;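 active = inhibition at 20 µM, scaled to each plate's controls, above about 33%, limit read from the data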
Target sequence (O00487 whole entry, looked up): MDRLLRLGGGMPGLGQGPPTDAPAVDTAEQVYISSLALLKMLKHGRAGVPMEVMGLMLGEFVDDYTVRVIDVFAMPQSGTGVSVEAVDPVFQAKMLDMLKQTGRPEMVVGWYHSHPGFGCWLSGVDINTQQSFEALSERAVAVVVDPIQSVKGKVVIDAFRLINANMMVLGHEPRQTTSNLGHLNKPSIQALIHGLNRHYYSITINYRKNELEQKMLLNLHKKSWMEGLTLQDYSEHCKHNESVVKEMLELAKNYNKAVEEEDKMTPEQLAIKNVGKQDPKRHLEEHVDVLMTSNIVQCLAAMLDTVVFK
CSN deneddyl inh = CSN deneddylation inhibition. Purified CSN, SCF-Nedd8-OG deneddylation, fluorescence polarization. 360,000 compounds, 0.38% hits. inhibition, % at 12.5 µM;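 active = pattern-corrected inhibition above about 35%, with an unprinted fluorescence ratio check between 0.5 and 1.5, limit read from the data, passing the limit was not always enough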;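 note: 0% = enzyme with substrate and 100% = substrate without enzyme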
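Schedule: reaction 90 min, room temperature / Assay system: HEK293T-derived human Csn5 enzyme / Input: Csn5 at 0.24 nM final / Measure: inhibition of Csn5 cleavage, % / Control set: substrate-only high control, full reaction low control / Technique: fluorescence polarization of the substrate / Buffer or medium: Tris/NaCl/DTT buffer, pH 7.5 / Reagent: SCFSkp2-Nedd8OG substrate at 10 nM final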
TPT1 inhibitor = blocks Candida albicans tRNA 2'-phosphotransferase; 300,000 compounds, 0.81% hits; recombinant caTPT1, FP RNA substrate dephosphorylation; inhibition, % at 5 µM;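 active = inhibition above the mean of all tested compounds plus 3 SD, set per screening campaign, cut at about 24% in these data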;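 note: plate controls were DMSO alone for no effect and ferristatin control at 100 nM for full effect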
XiGFP reactiv = reactivates the inactive X chromosome in mouse fibroblasts; activation, % at 7.58 µM; XiGFP mouse fibroblasts, % GFP-positive cells imaging, 3 d; cells co-treated with 5-aza-dC sensitizer; scaled so ellipticine positive control = 100%; 360,000 compounds, 0.055% hits;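 active = mean normalized replicate activation at least 10% and every replicate at or above 10%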;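 note: 0% = median of on-plate neutral control wells and 100% = ellipticine 6 µM median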
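material = 68-5-11 XiGFP fibroblast line | medium = DMEM plus 5-aza-dC sensitizer | schedule = 3 days compound exposure | benchmarks = positive control ellipticine, 6 µM final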
aDG glyco up = alpha-DG glycosylation activation; Pro5-aDG cells, alpha-DG glycosylation AlphaScreen (IIH6); 0% Pro5, 100% B10-LARGE cell signal; activation, % at 10 µM; 360,000 compounds, 0.22% hits; AID 624168;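 active = activation of at least 8% versus controls, or a plate z-score of at least 8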;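 note: Pro5 are CHO cells carrying HIG-tagged alpha-DG that lacks glycosylation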
TPT1 inh confirm = confirmation of Candida albicans TPT1 inhibitors. shares compounds with TPT1 inhibitor. recombinant caTPT1, fluorescence polarization, RNase T1 coupled. inhibition, % at 5 µM. 2,400 compounds, 74% hits. AID 2149;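 active = inhibition above the primary screen limit, the mean inhibition of all tested compounds plus 3 SD, cut at about 25% in these data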
RNase T1 inh = RNase T1 inhibition in TPT1 counter-screen; RNase T1 cleavage, fluorescence polarization, 1536-well; inhibition, % at 5 µM; AID 2153; shares compounds with TPT1 inhibitor; 2,400 compounds, 83% hits;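 active = inhibition above the solvent-only control well mean plus 3 SD, limit set per screening run, cut at about 23% in these data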;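 note: plate controls were DMSO wells with enzyme for no effect and wells without RNase T1 for full effect; inhibitors block cleavage so intact labeled substrate keeps polarization high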
Target sequence (P00651 whole entry, looked up): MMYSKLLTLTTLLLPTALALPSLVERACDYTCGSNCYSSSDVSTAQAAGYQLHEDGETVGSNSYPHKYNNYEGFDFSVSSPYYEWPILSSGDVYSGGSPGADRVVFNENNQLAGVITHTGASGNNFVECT
* marks the source's active call; other numbers are inactive results; nt = no result shown.

SMILES	HNF4A DNA FP	Rpn11 inh	CSN deneddyl inh	TPT1 inhibitor	XiGFP reactiv	aDG glyco up	TPT1 inh confirm	RNase T1 inh
CCCCNC(=O)Cc1ccc(C)cc1	4	-3	-5	2	0	0	nt	nt
Cc1ccc(C)c(N2CCN(S(=O)(=O)c3c(C)noc3/C=C/N(C)C)CC2)c1	2	6	5	29*	nt	0	7	9
COc1ccc2c(Cl)c(C(=O)N/N=C3\CCCC(=O)C3)sc2c1	165	nt	56	97*	0	0	121*	115*
NS(=O)(=O)c1ccc(-c2ccc(/C=C3\C(=O)Nc4cc(Cl)ccc43)o2)cc1	4	6	-1	nt	0	0	nt	nt
COCCN1C(=O)/C(=C/c2ccc(N3CCCC3)cc2C)SC1=S	120	nt	31	115*	0	0	99*	100*
O=C(O)c1ccc(NS(=O)(=O)/C=C/c2ccccc2)cc1O	3	1	-3	24*	nt	0	3	5
CCOc1ccccc1N1CCN(c2nc(N)c(C#N)c(CC#N)c2C#N)CC1	8	20	18	28*	nt	0	30*	42*
CC(C)(C)NC(=O)CSc1nc(O)cc(=O)n1-c1ccccc1F	78*	nt	56*	109*	nt	0	84*	94*
CC(C)n1cc(/C=N/NC(=O)COc2cccc3cccnc23)c2ccccc21	-6	2	1	5	0	0	nt	nt
O=C1OC(c2ccccc2)=CC1=Cc1ccccc1O	-1	11	0	nt	0	0	nt	nt
S=C(NCCN1CCOCC1)N/N=C/c1c2ccccc2cc2ccccc12	46	nt	2	38*	nt	0	46*	58*
COc1cc(/C=C2/C(=O)ON=C2C)cc(Cl)c1O	1	24	7	42*	0	0	101*	113*
COc1ccc(N(CC(=O)N/N=C/c2cccs2)S(=O)(=O)c2ccccc2)cc1	1	6	1	1	0	0	nt	nt
CCN1[C@H](C(=O)Nc2ccccc2)[C@@H](CO)[C@@H]2Cn3c(ccc(-c4ccc(F)cc4)c3=O)[C@@H]21	nt	nt	nt	nt	0	nt	nt	nt
CC(=O)Nc1ccc(S(=O)(=O)Nc2nc3ccccc3nc2Nc2ccc(N)cc2)cc1	40	nt	83	77*	0	0	62*	69*
CCOc1ccc2nc(N3C(=O)C(O)=C(C(=O)c4ccco4)C3c3ccco3)sc2c1 (stereo unspecified)	0	10	7	nt	0	0	nt	nt
C[C@H]1CCCCO[C@H](CN(C)S(=O)(=O)c2ccc(Cl)cc2)[C@@H](C)CN([C@@H](C)CO)C(=O)c2cc(NC(=O)CCCN(C)C)ccc2O1	nt	nt	nt	nt	0	nt	nt	nt
CN1/C(=C\C(=O)Nc2ccc(F)cc2)C(C)(C)c2ccccc21	-1	6	4	-3	0	0	nt	nt
COc1ccc(NC(=O)Nc2ccc3c(c2)CC(=O)N([C@H](C)CO)C[C@@H](C)[C@@H](CN(C)S(=O)(=O)c2cccs2)O3)cc1	nt	nt	nt	nt	-1	nt	nt	nt
CCC(=O)N1CCN(c2ccccc2NC(=S)NC(=O)c2cccc([N+](=O)[O-])c2)CC1	2	-1	2	39*	0	0	5	5
C[C@@H]1CCCCO[C@@H](CN(C)Cc2ccc(C(=O)Nc3ccccc3N)cc2)[C@@H](C)CN([C@@H](C)CO)C(=O)c2cc(N(C)C)ccc2O1	nt	nt	nt	nt	0	nt	nt	nt
CCOc1ccc(/C=C/C(=O)c2c(O)cc(C)oc2=O)cc1	1	15	4	45*	0	0	11	10
Cc1nc(-c2coc3cc(C)c(N=O)c(O)c3/c2=N\N)cs1	1	3	2	80*	0	0	9	15
CNC(=O)c1c(NC(=O)c2ccc(S(=O)(=O)N(C)c3ccccc3)cc2)sc2c1CCN(C(C)C)C2	nt	nt	nt	125*	2	nt	161*	149*
CCN1CCS/C1=C/C=C/C1=[N+](CC)CCS1	15	15	-15	25*	nt	0	25*	33*
SMILES	HNF4A DNA FP	Rpn11 inh	CSN deneddyl inh	TPT1 inhibitor	XiGFP reactiv	aDG glyco up	TPT1 inh confirm	RNase T1 inh
COc1cc2c(cc1OC)C(c1ccc(-c3ccc(Cl)cc3Cl)o1)=NCC2	11	1	5	4	nt	0	nt	nt
CCn1c2ccccc2c2c3ncc4cccn4c3ccc21	24	nt	28	33*	0	0	15	22*
COc1cc(OC)c(CN2CCc3c([nH]c4ccccc34)C2)cc1Br	52*	nt	43*	48*	0	0	6	7
CCN(CC)c1ccc(C=C2C(=O)OC3(CCCCC3)OC2=O)cc1	10	nt	26	101*	0	0	166*	156*
COc1cccc(NC(=O)N2C[C@H](O)COC[C@@H]3O[C@@H](CC(=O)NCc4ccccc4F)CC[C@H]32)c1	nt	nt	nt	nt	0	nt	nt	nt
COc1cccc(/C=C2\SC(=S)N(NC(=O)c3ccncc3)C2=O)c1	2	7	6	1	0	0	nt	nt
O=C1/C(=C\c2c(NCCOCCO)nc3ccccn3c2=O)SC(=S)N1Cc1ccco1	103	nt	97	86*	1	0	86*	87*
CC[C@]12c3[nH]c4ccc(Cl)cc4c3CCN1C(=O)[C@@H](CC(=O)NCc1ccco1)C[C@@H]2C(=O)N1CCN(C(=O)c2ccco2)CC1	3	2	-3	nt	0	0	nt	nt
Cc1noc(C)c1S(=O)(=O)Nc1ccc2c(c1)CC(=O)N([C@H](C)CO)C[C@@H](C)[C@H](CN(C)C(=O)Nc1ccc(C(F)(F)F)cc1)O2	nt	nt	nt	nt	0	nt	nt	nt
O=C(C1CC1)N1C[C@@H]2[C@H](c3ccccc31)[C@H](CO)N2C(=O)c1cccc(F)c1	nt	nt	nt	nt	0	nt	nt	nt
COC(=O)Cn1c(=O)c2c(n(Cc3ccccc3)c1=O)N/C(=C/c1ccc(Br)cc1)C2=O	14	nt	13	43*	0	0	32*	47*
CCOC(=O)c1c(-c2ccc(OC)cc2)csc1/N=C/N(C)C	3	0	-4	-1	0	0	nt	nt
CCCCC(=O)Nc1ccc(Cl)cn1	2	1	3	-3	nt	0	nt	nt
COc1ccc(C2CC(c3ccc(F)cc3)=NN2c2ccccc2)cc1OC (stereo unspecified)	16	42*	4	10	0	0	nt	nt
Cc1cc(SCC(=O)c2cc3ccccc3o2)nc2ccccc12	9	nt	7	66*	nt	0	7	7
CC(C)CC#Cc1cnc2c(c1)C(=O)N([C@@H](C)CO)C[C@@H](C)[C@H](CN(C)C(=O)c1ccc(F)cc1)O2	nt	nt	nt	nt	-1	nt	nt	nt
C[C@@H]1CN([C@@H](C)CO)C(=O)c2cc(NC(=O)Nc3ccc(C(F)(F)F)cc3)ccc2O[C@@H]1CN(C)C	nt	nt	nt	nt	-1	nt	nt	nt
